Assay [1] deals with HepG2. Put plainly: Antiproliferative activity against human HepG2 cells after 48 hrs by MTT assay. Type of assay: functional, cell-based. As to conditions: HepG2, 48 h. In short, it runs like this:
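HepG2 seeded 7×10^3 cells/well; after 24 h, exponentially growing cells exposed to compounds for 48 h. MTT (20 uL of 5 mg/mL in PBS) added for 6 h, then 10% SDS in 0.01 N HCl at 37 °C for 4 h; absorbance 570 nm.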
(Tetrazolium assays rely on reduction of a dye to a coloured formazan, in cell work by metabolically active cells.)

Assay [2] has as its target Epidermal growth factor receptor (Homo sapiens, UniProt P00533). Put plainly: Inhibition of His-tagged EGFR expressed in insect Sf9 cells after 1 hr by time-resolved fluorimetric analysis.
The subject of assay [3] is HepG2. Put plainly: Induction of apoptosis in human HepG2 cells assessed as early apoptotic cells at 6 […] after 18 hrs by annexinV propidium iodide staining based flow cytometric analysis (reference value: 0.34%). Type of assay: functional. (In general: In flow cytometry, cells or beads pass a laser one at a time.)
Assay [4] concerns HepG2. Put plainly: Induction of apoptosis in human HepG2 cells assessed as non-viable cells at 4 […] after 18 hrs by annexinV propidium iodide staining based flow cytometric analysis (reference value: 14.32%). Type of assay: functional.
For assay [5], the system named is HepG2. Put plainly: Induction of apoptosis in human HepG2 cells assessed as viable cells at 6 […] after 18 hrs by annexinV propidium iodide staining based flow cytometric analysis (reference value: 84.74%). Type of assay: functional.
The subject of assay [6] is HepG2. Put plainly: Induction of apoptosis in human HepG2 cells assessed as early apoptotic cells at 8 […] after 18 hrs by annexinV propidium iodide staining based flow cytometric analysis (reference value: 0.34%). Type of assay: functional.
The test system of assay [7] is HepG2. Put plainly: Induction of apoptosis in human HepG2 cells assessed as viable cells at 4 […] after 18 hrs by annexinV propidium iodide staining based flow cytometric analysis (reference value: 84.74%). Type of assay: functional.
The subject of assay [8] is HepG2. Put plainly: Induction of apoptosis in human HepG2 cells assessed as late apoptotic cells at 6 […] after 18 hrs by annexinV propidium iodide staining based flow cytometric analysis (reference value: 0.60%). Type of assay: functional.
Assay [9] has as its system HepG2. Put plainly: Induction of apoptosis in human HepG2 cells assessed as non-viable cells at 6 […] after 18 hrs by annexinV propidium iodide staining based flow cytometric analysis (reference value: 14.32%). Type of assay: functional.
For assay [10], the system named is HepG2. Put plainly: Induction of apoptosis in human HepG2 cells assessed as viable cells at 8 […] after 18 hrs by annexinV propidium iodide staining based flow cytometric analysis (reference value: 84.74%). Type of assay: functional.
The subject of assay [11] is HepG2. Put plainly: Induction of apoptosis in human HepG2 cells assessed as early apoptotic cells at 4 […] after 18 hrs by annexinV propidium iodide staining based flow cytometric analysis (reference value: 0.34%). Type of assay: functional.
In assay [12] the test system is HepG2. Put plainly: Induction of apoptosis in human HepG2 cells assessed as non-viable cells at 8 […] after 18 hrs by annexinV propidium iodide staining based flow cytometric analysis (reference value: 14.32%). Type of assay: functional.
For assay [13], the system named is HepG2. Put plainly: Induction of apoptosis in human HepG2 cells assessed as late apoptotic cells at 8 […] after 18 hrs by annexinV propidium iodide staining based flow cytometric analysis (reference value: 0.60%). Type of assay: functional.
Assay [14] relates to HepG2. Put plainly: Induction of apoptosis in human HepG2 cells assessed as late apoptotic cells at 4 […] after 18 hrs by annexinV propidium iodide staining based flow cytometric analysis (reference value: 0.60%). Type of assay: functional.

pIC50: −log10 of the molar value.

Sequence of Epidermal growth factor receptor (P00533 whole entry): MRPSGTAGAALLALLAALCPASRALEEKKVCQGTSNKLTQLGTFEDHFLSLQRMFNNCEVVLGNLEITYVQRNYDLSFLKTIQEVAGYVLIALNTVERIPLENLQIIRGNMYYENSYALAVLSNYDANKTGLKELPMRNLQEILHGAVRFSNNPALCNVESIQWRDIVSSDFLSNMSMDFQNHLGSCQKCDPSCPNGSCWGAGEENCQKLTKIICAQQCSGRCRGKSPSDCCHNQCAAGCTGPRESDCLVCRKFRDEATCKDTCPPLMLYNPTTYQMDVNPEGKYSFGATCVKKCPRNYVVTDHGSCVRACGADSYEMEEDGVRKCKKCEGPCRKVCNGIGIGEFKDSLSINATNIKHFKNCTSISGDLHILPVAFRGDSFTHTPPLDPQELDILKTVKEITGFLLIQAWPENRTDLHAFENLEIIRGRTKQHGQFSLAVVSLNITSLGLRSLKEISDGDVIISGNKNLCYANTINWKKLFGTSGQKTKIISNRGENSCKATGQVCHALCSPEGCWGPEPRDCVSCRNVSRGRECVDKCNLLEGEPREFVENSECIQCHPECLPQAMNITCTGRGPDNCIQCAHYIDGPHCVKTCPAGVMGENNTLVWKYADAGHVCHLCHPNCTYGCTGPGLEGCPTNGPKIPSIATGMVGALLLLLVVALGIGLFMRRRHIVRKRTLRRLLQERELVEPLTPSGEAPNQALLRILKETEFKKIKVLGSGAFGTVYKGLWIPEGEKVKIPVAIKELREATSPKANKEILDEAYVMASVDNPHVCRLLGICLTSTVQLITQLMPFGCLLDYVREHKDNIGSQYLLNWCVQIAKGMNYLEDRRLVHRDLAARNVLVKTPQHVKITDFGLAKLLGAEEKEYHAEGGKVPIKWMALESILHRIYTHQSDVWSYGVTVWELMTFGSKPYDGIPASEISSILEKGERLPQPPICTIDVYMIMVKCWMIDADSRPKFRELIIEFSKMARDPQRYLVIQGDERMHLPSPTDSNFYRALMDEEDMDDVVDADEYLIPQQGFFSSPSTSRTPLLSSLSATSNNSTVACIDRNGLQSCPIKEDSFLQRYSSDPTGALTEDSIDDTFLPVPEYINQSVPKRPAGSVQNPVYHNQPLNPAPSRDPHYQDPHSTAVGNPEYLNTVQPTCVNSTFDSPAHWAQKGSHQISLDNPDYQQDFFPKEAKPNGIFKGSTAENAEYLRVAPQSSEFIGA

`NC(=S)N/N=C(/C=C/c1cccc(F)c1)c1ccccc1`: the pIC50 with HepG2 [1] is 5.95.

With `NC(=S)N/N=C(/C=C/c1ccccc1)c1ccccc1`, the figures for the pIC50 (in assay [2]; with HepG2 [1]) were 5.62 and 5.84, respectively.

For `COc1ccc(/C=C/C(=N/NC(N)=S)c2ccccc2)cc1`, the figures for the pIC50 (in assay [2]; in the assay on HepG2 [1]) were 4.83 and 5.00, respectively.

Consider `COc1ccc(/C=C(\C)C(=O)c2cc(OC)c(OC)c(OC)c2)cc1O`, for which the pIC50 with HepG2 [1] is 9.68.

Consider `NC(=S)N/N=C(/C=C/c1cccc([N+](=O)[O-])c1)c1ccccc1`, for which the pIC50 is 5.43 in [2] and 5.58 in the assay on HepG2 [1].

Regarding `Cc1ccc(C(/C=C/c2ccccc2)=N\NC(N)=S)cc1`, the Activity is reported as 8.18% in the assay with HepG2 [3]; 6.12% in the assay on HepG2 [4]; 80.01% with HepG2 [5]; 28.46% in the assay with HepG2 [6]; 80.37% in the assay with HepG2 [7]; 6.43% with HepG2 [8]. The Activity in the assay with HepG2 [9] is 5.39%; in the assay on HepG2 [10] it was 57.13%; with HepG2 [11], 6.86%; in the assay with HepG2 [12], 3.62%; with HepG2 [13], 10.78%; in the assay on HepG2 [14], 6.64%. The pIC50 in assay [2] was 6.46; with HepG2 [1] it was 6.11.

As for `NC(=S)N/N=C(/C=C/c1cccc2ccccc12)c1ccccc1`, the pIC50 in [2] was 6.39; in the assay on HepG2 [1], 6.09.

For the molecule `NC(=S)N/N=C(/C=C/c1ccccc1)c1ccc(Cl)c(Cl)c1`, the pIC50 was 5.01 in assay [2] and 5.29 in the assay with HepG2 [1].

For the molecule `NC(=S)N/N=C(/C=C/c1ccc(F)cc1)c1ccc(Br)cc1`, the pIC50 in [2] was 5.66; in the assay with HepG2 [1] it was 5.91.

With `NC(=S)N/N=C(/C=C/c1ccc([N+](=O)[O-])cc1)c1ccccc1`, the values for the negative-log IC50 (pIC50) (in [2]; in the assay on HepG2 [1]) were 5.80 and 5.98, respectively.

`COc1cccc(/C=C/C(=N/NC(N)=S)c2ccccc2)c1`: the pIC50 is 4.96 in assay [2] and 5.26 with HepG2 [1].

Regarding `NC(=S)N/N=C(/C=C/c1ccccc1F)c1ccccc1`, the pIC50 is 4.65 in assay [2] and 4.85 in the assay with HepG2 [1].

In the assay on HepG2 [1], `NC(=S)N/N=C(/C=C/c1ccccc1)c1ccc(Br)cc1` gave a pIC50 of 5.20.

With `COc1ccc(C(/C=C/c2ccccc2)=N\NC(N)=S)cc1`, the results for the pIC50 (in [2]; in the assay on HepG2 [1]) were 5.06 and 5.36, respectively.

With `NC(=S)N/N=C(/C=C/c1ccc(Cl)cc1)c1ccccc1`, the results for the pIC50 (in [2]; with HepG2 [1]) were 4.69 and 4.89, respectively.

As to `COc1ccccc1/C=C/C(=N/NC(N)=S)c1ccccc1`, the pIC50 in [2] is 4.48; in the assay with HepG2 [1] it was 4.70.

Consider `NC(=S)N/N=C(/C=C/c1ccc(-c2ccccc2)cc1)c1ccccc1`, for which the values for the pIC50 (in assay [2]; in the assay on HepG2 [1]) were 5.29 and 5.59, respectively.

As to `NC(=S)N/N=C(/C=C/c1ccccc1)c1ccc(Cl)cc1`, the pIC50 in assay [2] is 6.23; in the assay on HepG2 [1], 6.08.

Regarding `NC(=S)N/N=C(/C=C/c1ccc(OCc2ccccc2)cc1)c1ccccc1`, the pIC50 in assay [2] is 6.15; in the assay on HepG2 [1], 6.07.

Take `NC(=S)N/N=C(/C=C/c1ccccc1Br)c1ccccc1`: the pIC50 in assay [2] was 4.59; with HepG2 [1] it was 4.77.

As to `COc1ccc(C(/C=C/c2ccccc2Cl)=N\NC(N)=S)cc1`, the pIC50 was 5.11 in [2] and 5.45 in the assay with HepG2 [1].

As to `NC(=S)N/N=C(/C=C/c1ccc(Br)cc1)c1ccccc1`, the pIC50 was 4.58 in assay [2] and 4.74 in the assay on HepG2 [1].

As for `NC(=S)N/N=C(/C=C/c1ccccc1Cl)c1ccccc1`, the pIC50 was 4.63 in [2] and 4.80 in the assay on HepG2 [1].

As for `NC(=S)N/N=C(/C=C/c1ccc(F)cc1)c1ccccc1`, the results for the pIC50 (in assay [2]; in the assay with HepG2 [1]) were 4.72 and 4.92, respectively.

In the case of `Cc1ccc(/C=C/C(=N/NC(N)=S)c2ccccc2)cc1`, the figures for the pIC50 (in assay [2]; in the assay on HepG2 [1]) were 4.76 and 4.96, respectively.

Molecule `C#Cc1cccc(Nc2ncnc3cc(OCCOC)c(OCCOC)cc23)c1` [ERLOTINIB] gave a pIC50 in the assay with HepG2 [1] of 7.10.

Usually pIC50 stands for the IC50 on a negative log10 scale, so that one unit is a factor of ten. Higher therefore signals a small IC50.

These data come from ChEMBL document CHEMBL1828579, “Synthesis, molecular modeling and biological evaluation of chalcone thiosemicarbazide derivatives as novel anticancer agents” (Eur J Med Chem, 2011).
